pIC50: −log10 of the molar value.
Columns and labels:
[1] = system: Trypanosoma brucei brucei; experiment: In vitro inhibitory concentration against blood stream Trypanosoma brucei brucei AT1 wild type incubated for 72 h at 37 degree C; format: functional, organism-based
Summary of the method: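 Wild-type T. b. brucei trypomastigotes, tested alongside the P2 knockout (TbAT1-/-). Alamar Blue viability assay used to derive IC50 values.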

[2] = system: Trypanosoma brucei brucei; experiment: In vitro inhibitory concentration against blood stream Trypanosoma brucei brucei AT1 knockout mutant with a non functional P2 transporter incubated for 72 h at 37 degree C; format: organism-based
Summary of the method: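 Bloodstream T. b. brucei trypomastigotes, wild type or P2 transporter knockout (TbAT1-/-), were tested side by side. Viability was read by Alamar Blue fluorescence and IC50 values were determined.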

[3] = system: Trypanosoma brucei rhodesiense; experiment: Inhibitory concentration in vitro against blood stream Trypanosoma brucei rhodesiense incubated for 72 hr at 37 degree C; format: functional, organism-based
Summary of the method: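 T. b. rhodesiense STIB900 trypomastigotes, a 1982 human isolate from Tanzania, grown in minimum essential medium with 2-mercaptoethanol and 15% heat-inactivated horse serum. Drug dilutions 90 to 0.123 μg/mL, 72 h at 37 °C, 5% CO2.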

[4] = system: L6; experiment: Concentration causing cytotoxicity to 50% of L-6 rat skeletal myoblasts; format: functional, cell-based
Summary of the method: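 L-6 rat skeletal myoblasts run in the same Alamar Blue assay as the trypanosome screen. Serial dilutions spanning 90 to 0.123 μg/mL, 72 h at 37 °C under 5% CO2, then Alamar Blue for a further 2–4 h. Fluorescence read at ex 536/em 588 nm and expressed as % of control to give IC50.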

[5] = system: Trypanosoma cruzi; experiment: In vitro inhibitory concentration against intracellular amastigotes of Trypanosoma cruzi in rat skeletal myoblasts incubated for 37 degree C for 4 days; format: functional, organism-based; details: 96 h
Summary of the method: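 L-6 myoblasts seeded at 2000 cells/well in RPMI 1640 with 10% FBS and 2 mM L-glutamine. After 24 h, 5000 T. cruzi Tulahuen C2C4 (LacZ) trypomastigotes added with serial drug dilution. Incubated 4 days at 37 °C in 5% CO2, then CPRG/Nonidet added.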

[6] = system: Mus musculus; experiment: In vivo antitrypanosomal activity at a dose of 4*20 mg/kg, i.p., in mice infected with Trypanosoma brucei brucei STIB 795 strain; 0/4; format: functional
[7] = system: Mus musculus; experiment: In vivo antitrypanosomal activity at a dose of 4*20 mg/kg, i.p., in mice infected with Trypanosoma brucei brucei STIB 795 strain, measured as survival days (control 7 days); format: functional
[8] = system: Trypanosoma cruzi; experiment: In vivo percent inhibition of compound at a dose of 50 mg/kg, i.p., for 5 doses in mice infected with Trypanosoma cruzi; details: ip
[9] = system: Trypanosoma cruzi; experiment: In vivo activity at a dose of 50 mg/kg, i.p., for 5 doses in mice infected with Trypanosoma cruzi, measured as survival days (control 13 days); details: route intraperitoneal
[10] = system: Leishmania donovani; experiment: Inhibitory concentration in vitro against intracellular amastigotes of Leishmania donovani in mouse peritoneal macrophages incubated for 96 hr at […]; tox is toxic to macrophages
[11] = system: Trypanosoma brucei; experiment: Inhibitory concentration against wild-type (427) Trypanosoma brucei; format: functional, organism-based
[12] = system: Mus musculus; experiment: In vivo antitrypanosomal activity at a dose of 4*20 mg/kg, i.p., in mice infected with Trypanosoma brucei brucei STIB 795 strain; 4/4; format: functional
[13] = system: Mus musculus; experiment: In vivo antitrypanosomal activity at a dose of 4*20 mg/kg, i.p., in mice infected with Trypanosoma brucei rhodesiense STIB 900 strain; 2/4; format: functional
[14] = system: Mus musculus; experiment: In vivo antitrypanosomal activity at a dose of 4*20 mg/kg, i.p., in mice infected with Trypanosoma brucei rhodesiense STIB 900 strain, measured as survival days (control 7 days); format: functional
[15] = system: Trypanosoma brucei; experiment: Inhibitory concentration against RAD51-/- mutant Trypanosoma brucei
[16] = system: Trypanosoma cruzi; experiment: In vivo activity at a dose of 50 mg/kg, i.p., for 5 doses in mice infected with Trypanosoma cruzi, measured as survival days (control 13 days); details: ip, 312 h
[17] = system: Trypanosoma cruzi; experiment: as above
[18] = system: Leishmania donovani; experiment: Inhibitory concentration in vitro against intracellular amastigotes of Leishmania donovani in mouse peritoneal macrophages incubated for 96 hr at 27 degree C
[19] = target: T1, Nucleoside transporter 2 (Trypanosoma brucei brucei) (UniProt Q9U763); experiment: In vitro inhibitory concentration against P2 aminopurine transporter of Trypanosoma brucei brucei 427 adenosine (0.5 uM) uptake in presence of 1 mM inosine
T1 sequence (whole entry): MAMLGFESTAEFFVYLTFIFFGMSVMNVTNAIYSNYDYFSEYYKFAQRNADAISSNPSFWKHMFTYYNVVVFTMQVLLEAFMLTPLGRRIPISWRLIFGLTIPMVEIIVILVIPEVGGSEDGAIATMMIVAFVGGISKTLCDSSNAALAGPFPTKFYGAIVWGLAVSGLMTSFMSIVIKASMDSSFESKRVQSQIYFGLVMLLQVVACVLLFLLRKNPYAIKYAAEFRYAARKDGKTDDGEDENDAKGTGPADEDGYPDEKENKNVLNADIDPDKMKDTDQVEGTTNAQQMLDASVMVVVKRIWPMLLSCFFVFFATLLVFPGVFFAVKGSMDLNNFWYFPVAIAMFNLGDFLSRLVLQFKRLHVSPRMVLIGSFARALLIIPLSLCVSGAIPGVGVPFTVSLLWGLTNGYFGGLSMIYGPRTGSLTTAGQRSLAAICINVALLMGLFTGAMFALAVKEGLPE
Summary of the method: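 Blood-purified T. b. brucei 427 held on ice in Carter's buffered saline. Uptake of radiolabeled adenosine fixed at 0.5 μM via P2, measured with 1 mM inosine present to block P1, by centrifugation through oil over a range of inhibitor concentrations. IC50 obtained by plotting inhibition against inhibitor concentration.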

[20] = system: Mus musculus; experiment: In vivo antitrypanosomal activity at a dose of 4*20 mg/kg, i.p., in mice infected with Trypanosoma brucei rhodesiense STIB 900 strain; 0/4; format: functional
[21] = system: Trypanosoma cruzi; experiment: In vivo activity at a dose of 15 mg/kg, i.p., for 5 doses in rodent model with Trypanosoma cruzi, measured as survival days (control 13 days); details: route intraperitoneal

SMILES	pIC50 [1]	pIC50 [2]	pIC50 [3]	pIC50 [4]	pIC50 [5]	Survival [7]	IC50 [10]	Survival [14]	further results
CN(C)c1nc(N)nc(N/N=C/c2ccc([N+](=O)[O-])o2)n1	5.27	5.51	7.28	3.96	6.54	18.3 days	Toxic	–	Cured/Infected [6]: 0; inhibition in vivo at 50 mg/kg [8]: 45%; Survival [9]: 14 days
CNc1nc(N)nc(N/N=C/c2ccc([N+](=O)[O-])o2)n1	6.89	7.22	7.74	4.31	6.41	>60 days	–	>38.5 days	pIC50 [11]: 7.10; pIC50 ([11]; Trypanosoma brucei): 7.10; Cured/Infected [12]: 4; Cured/Infected [13]: 2; pIC50 [15]: 7.15; inhibition in vivo at 50 mg/kg [16]: 27.8%; Survival [17]: 13 days; pIC50 [18]: 6.12
CN(C)c1nc(N/N=C/c2ccc([N+](=O)[O-])o2)nc(N(C)C)n1	6.70	6.52	8.52	4.73	6.42	–	Toxic	7.25 days	IC50 [19]: 129 µM; Cured/Infected [20]: 0; Survival [21]: 12.8 days

— ChEMBL document CHEMBL1141164, “Design and synthesis of a series of melamine-based nitroheterocycles with activity against Trypanosomatid parasites” (J Med Chem, 2005)
